Data from ChEMBL document CHEMBL5357072, “Structural Modification of Noscapine via Photoredox/Nickel Dual Catalysis for the Discovery of S-Phase Arresting Agents” (ACS Med Chem Lett, 2024).

Experiments:
Type in all cases: functional
Conditions in all cases: read-out: GI
[1] = system: NB-4; assay: Antiproliferative activity against human NB4 cells assessed as cell growth inhibition at 10 uM incubated for 48 hrs by CCK8 assay relative to control
Method in brief: (§1)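 Single-concentration screen of six cancer cell lines. Cells were exposed to 10 μM compound and growth was measured by CCK-8 assay. Results are reported as inhibition rate at 10 μM.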

[2] = system: MOLM-13; assay: Antiproliferative activity against human MOLM-13 cells assessed as cell growth inhibition at 10 uM incubated for 48 hrs by CCK8 assay relative to control; method in brief: as §1
[3] = system: JeKo-1; assay: Antiproliferative activity against human JeKo-1 cells assessed as cell growth inhibition at 10 uM incubated for 48 hrs by CCK8 assay relative to control; method in brief: as §1
[4] = system: A549; assay: Antiproliferative activity against human A549 cells assessed as cell growth inhibition at 10 uM incubated for 48 hrs by CCK8 assay relative to control; method in brief: as §1
[5] = system: HeLa; assay: Antiproliferative activity against human HeLa cells assessed as cell growth inhibition at 10 uM incubated for 48 hrs by CCK8 assay relative to control; method in brief: as §1
[6] = system: U-251; assay: Antiproliferative activity against human U-251 cells assessed as cell growth inhibition at 10 uM incubated for 48 hrs by CCK8 assay relative to control; method in brief: as §1

SMILES	inhibition of growth at 10 µM [1]	inhibition of growth at 10 µM [2]	inhibition of growth at 10 µM [3]	inhibition of growth at 10 µM [4]	inhibition of growth at 10 µM [5]	inhibition of growth at 10 µM [6]
COc1ccc2c(c1OC)C(=O)O[C@@H]2[C@H]1c2c(c(C3COC3)c3c(c2OC)OCO3)CCN1C(=O)OC(C)(C)C	9.21%	11.7%	13.3%	< 5%	14.9%	12.3%
COc1ccc2c(c1OC)C(=O)O[C@@H]2[C@H]1c2c(c(C3CCN(C(=O)OC(C)(C)C)CC3)c3c(c2OC)OCO3)CCN1C(=O)OC(C)(C)C	21.2%	62.9%	22.3%	14.7%	17.5%	< 5%
COc1ccc2c(c1OC)C(=O)O[C@@H]2[C@H]1c2c(c(CC3CCCO3)c3c(c2OC)OCO3)CCN1C(=O)OC(C)(C)C (stereo partly specified)	7.48%	44.9%	15.6%	< 5%	24.7%	29.8%
COc1ccc2c(c1OC)C(=O)O[C@@H]2[C@H]1c2c(c(CC3CCN(C(=O)OC(C)(C)C)CC3)c3c(c2OC)OCO3)CCN1C(=O)OC(C)(C)C	37.3%	58.1%	22.7%	< 5%	< 5%	< 5%
COc1ccc2c(c1OC)C(=O)O[C@@H]2[C@H]1c2c(c(C3CCOC3)c3c(c2OC)OCO3)CCN1C(=O)OC(C)(C)C (stereo partly specified)	23.3%	43.6%	20.8%	< 5%	< 5%	32.1%
COc1ccc2c(c1OC)C(=O)O[C@@H]2[C@H]1c2c(c(CC3CCOCC3)c3c(c2OC)OCO3)CCN1C(=O)OC(C)(C)C	4.77%	48.4%	20.4%	< 5%	23%	13.2%
COc1ccc2c(c1OC)C(=O)O[C@@H]2[C@H]1c2c(c(CC3CCN(C(=O)OC(C)(C)C)C3)c3c(c2OC)OCO3)CCN1C(=O)OC(C)(C)C (stereo partly specified)	23.2%	52.5%	7.92%	< 5%	< 5%	< 5%
COc1ccc2c(c1OC)C(=O)O[C@@H]2[C@H]1c2c(c(C3CN(C(=O)OC(C)(C)C)C3)c3c(c2OC)OCO3)CCN1C(=O)OC(C)(C)C	30.1%	49.7%	17.6%	< 5%	< 5%	< 5%
COc1ccc2c(c1OC)C(=O)O[C@@H]2[C@H]1c2c(c(C3CCN(C(=O)OC(C)(C)C)C3)c3c(c2OC)OCO3)CCN1C(=O)OC(C)(C)C (stereo partly specified)	22.1%	54.8%	14.9%	17.7%	< 5%	< 5%
COc1ccc2c(c1OC)C(=O)O[C@@H]2[C@H]1c2c(c(CC3CCCN3C(=O)OC(C)(C)C)c3c(c2OC)OCO3)CCN1C(=O)OC(C)(C)C (stereo partly specified)	29.7%	48.1%	15.7%	< 5%	8.57%	< 5%
COc1ccc2c(c1OC)C(=O)O[C@@H]2[C@H]1c2c(c(C3CCOCC3)c3c(c2OC)OCO3)CCN1C(=O)OC(C)(C)C	4.36%	36.8%	12%	< 5%	< 5%	< 5%
